Assay results from ChEMBL document CHEMBL4270668, “Design, Synthesis, Molecular Dynamics Simulation, and Functional Evaluation of a Novel Series of 26RFa Peptide Analogues Containing a Mono- or Polyalkyl Guanidino Arginine Derivative” (J Med Chem, 2018).
Calls of active or inactive are those of the source. No cut-off for these calls is given here. Starred links: 1 amine or outer side, 2 acyl side, 3 side chain; linkers in the order of their positions; H or OH if unused. Non-standard residues stand in square brackets, D forms with d. Residues, ends and D or L forms follow the SMILES beside them. X1 = C/N=C(\NCCC[C@H](N[*:1])C(=O)[*:2])N(C)C; Arg(Me2a) = CN(C)C(=N)NCCC[C@H](N)C(=O)O; Arg(Me) = CNC(=N)NCCC[C@H](N)C(=O)O

How the values were obtained:
Mus musculus [1] = assay: Induction of insulin-induced hypoglycemia in C57Bl/6J mouse at 148 ug/kg, ip measured up to 90 mins post insulin injection by insulin tolerance test; format: functional, organism-based
In short: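 Mice fasted 6 h with water available, then given i.p. human insulin 0.75 U/kg together with peptide 148 µg/kg (equimolar to 26RFa) or vehicle. Tail-vein plasma glucose read by glucometer at 0, 15, 30, 60 and 90 min. At least eight animals per group; two-way ANOVA with Tukey post-test.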

Mus musculus [2] = assay: Induction of insulin-induced hypoglycemia in C57Bl/6J mouse at 148 ug/kg, ip measured after 90 mins post insulin injection by insulin tolerance test; format: functional, organism-based; conditions: 741 ug/kg, in the assay text read “741 ug/kg” for “148 ug/kg”
[3] = target: T1, Pyroglutamylated RF-amide peptide receptor (Homo sapiens, UniProt Q96P65); assay: Agonist activity at human QRFPR expressed in CHO cells co-expressing Galpha16 assessed as increase Ca2+ mobilization after 3 mins by Fluo-4 AM-based scanning fluorometery; format: functional, cell-based
T1 sequence (Q96P65 whole entry): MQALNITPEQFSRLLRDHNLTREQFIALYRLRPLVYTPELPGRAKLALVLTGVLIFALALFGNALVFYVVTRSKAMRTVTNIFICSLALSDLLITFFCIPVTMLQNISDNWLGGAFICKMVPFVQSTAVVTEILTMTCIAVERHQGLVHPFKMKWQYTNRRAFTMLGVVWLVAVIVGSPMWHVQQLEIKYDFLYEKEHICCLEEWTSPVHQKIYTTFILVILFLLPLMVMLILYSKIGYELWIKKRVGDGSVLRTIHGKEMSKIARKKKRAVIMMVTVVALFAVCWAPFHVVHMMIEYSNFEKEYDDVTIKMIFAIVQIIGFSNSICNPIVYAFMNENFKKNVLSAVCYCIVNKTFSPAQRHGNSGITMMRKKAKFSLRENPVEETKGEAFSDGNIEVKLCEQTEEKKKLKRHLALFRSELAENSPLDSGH
In short: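 CHO-Gα16 cells stably expressing human QRFPR, seeded at 40,000 cells/well 24 h ahead. Loaded 1 h with 2 µM Fluo-4 AM plus 0.01% pluronic acid, washed, then 30 min in HBSS with 2.5 mM probenecid and 5 mM HEPES. Compounds added at final 10^-11 to 10^-5 M; fluorescence recorded 3 min on a scanning fluorometer. EC50 from sigmoidal variable-slope fits, ≥3 experiments in triplicate.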

[4] = target: T2, Pyroglutamylated RF-amide peptide receptor (Homo sapiens) (UniProt Q96P65); assay: Antagonist activity at human QRFPR expressed in CHO cells co-expressing Galpha16 assessed as inhibition of 26RFa-induced Ca2+ mobilization at 100 uM preincubated for 15 mins followed by agonist addition measured after 3 mins by Fluo-4 AM-based scanning fluorometery relative to 26RFa (20 to 26 residues); format: functional, cell-based
T2 sequence (whole entry): T1 sequence (Q96P65 whole entry)
In short: (§1)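 CHO-Gα16-hQRFPR cells loaded 1 h with 2 µM Fluo-4 AM, then incubated 15 min with graded compound. A 10^-7 M final 26RFa pulse was given during recording. Background subtracted, baseline normalized to 100%, peak fluorescence taken per concentration. IC50 from sigmoidal variable-slope fits, ≥3 experiments in triplicate. Maximal effect at 10^-4 M expressed as % inhibition of the 26RFa (10^-7 M) response.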

[5] = target: T1, Pyroglutamylated RF-amide peptide receptor; assay: Antagonist activity at human QRFPR expressed in CHO cells co-expressing Galpha16 assessed as inhibition of 26RFa-induced Ca2+ mobilization preincubated for 15 mins followed by agonist addition measured after 3 mins by Fluo-4 AM-based scanning fluorometery; format: functional, cell-based; in short: as §1
Mus musculus [6] = assay: Induction of insulin-induced hypoglycemia in C57Bl/6J mouse at 500 ug/kg, ip measured up to 90 mins post insulin injection by insulin tolerance test; format: functional, organism-based
In short: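 Mice fasted 6 h, then given i.p. insulin 0.75 U/kg with 26RFa 500 µg/kg, or phosphate buffer as vehicle. Tail-vein plasma glucose measured by glucometer at 0, 15, 30, 60 and 90 min. n = 8 per group; two-way ANOVA with Tukey post-test.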

[7] = target: T2, Pyroglutamylated RF-amide peptide receptor (Homo sapiens); assay: Antagonist activity at human QRFPR expressed in CHO cells co-expressing Galpha16 assessed as inhibition of 26RFa-induced Ca2+ mobilization at 10 uM preincubated for 30 mins followed by agonist addition measured after 3 mins by Fluo-4 AM-based scanning fluorometery; format: functional, cell-based
In short: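 One-dose screen in CHO-Gα16 cells stably expressing human QRFPR, Fluo-4 AM loaded. Cells incubated 30 min with analogue at 10^-5 M, then challenged with 26RFa at 10^-7 M during fluorescence recording. Response normalized to 26RFa alone in HBSS.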

| EC50 [3] | Imax [4] | IC50 [5] | inhibition [7] | Molecule | Activity (Mus musculus [1]) | Activity (Mus musculus [2]) | Activity (Mus musculus [6]) |
| --- | --- | --- | --- | --- | --- | --- | --- |
| 0.0664 µM | – | – | – | CNC(=N)NCCC[C@H](NC(=O)[C@H](Cc1ccccc1)NC(=O)[C@H](CO)NC(=O)[C@H](Cc1ccccc1)NC(=O)CNC(=O)CN)C(=O)N[C@@H](Cc1ccccc1)C(N)=O (H-GGFSF[Arg(Me)]F-NH2) | inactive | Active | – |
| > 100 µM | 80% | 6.06 µM | – | CN(C)C(=N)NCCC[C@H](NC(=O)[C@H](Cc1ccccc1)NC(=O)[C@H](CO)NC(=O)[C@H](Cc1ccccc1)NC(=O)CNC(=O)CN)C(=O)N[C@@H](Cc1ccccc1)C(N)=O (H-GGFSF[Arg(Me2a)]F-NH2) | – | – | – |
| 0.046 µM | – | – | – | H-VGTALGSLAEELNGYNRKKGGFSFRF-NH2 | – | – | Active |
| > 100 µM | 87.5% | 8.25 µM | 47% | C/N=C(\NCCC[C@H](NC(=O)[C@H](Cc1ccccc1)NC(=O)[C@H](CO)NC(=O)[C@H](Cc1ccccc1)NC(=O)CNC(=O)CN)C(=O)N[C@@H](Cc1ccccc1)C(N)=O)N(C)C (H-GGFSF[X1]F-NH2) | – | – | – |
